The test system of experiment [1] is A2780. Put plainly: Compound was evaluated against human Ovarian carcinoma cell line A2780cisR. The class given is functional, cell-based. In outline:
(§1)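 MTT cell survival assay. Compounds dissolved in 10 mM NaClO4 in distilled water, with 1 mg/mL stocks freshly prepared. Final concentrations 0–200 μM added to the cultures. Survival read 24 h later by absorbance at 520 nm. IC50 (concentration giving 50% cell killing) taken from % survival vs concentration curves. Run in quadruplicate.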

For experiment [2], the system named is A2780. The experiment is described as follows: Compound was evaluated against human Ovarian carcinoma cell line A2780. It counts as functional, cell-based. Summed up: as §1
In experiment [3] the test system is CH1. Put plainly: Compound was evaluated against human Ovarian carcinoma cell line CH1. It counts as functional, cell-based. Summed up:
as §1

In experiment [4] the test system is PAM212. Put plainly: Compound was evaluated against normal Pam 212 cell line. It counts as functional, cell-based, Mus musculus. In outline:
as §1

In experiment [5] the test system is PAM212. Put plainly: Compound was evaluated against transformed murine keratinocytes Pam 212-ras cell line. The class given is functional, cell-based, Mus musculus. Summed up:
as §1

Experiment [6] deals with CH1. Put plainly: Compound was evaluated against human Ovarian carcinoma cell line CH1cisR. It counts as functional, cell-based. Summed up: as §1

The source of these data is ChEMBL document CHEMBL1135605, “Preparation and characterization of platinum(II) and (IV) complexes of 1,3-diaminepropane and 1,4-diaminebutane: circumvention of cisplatin resistance and DNA interstrand cross-link formation in CH1cisR ovarian tumor cells” (J Med Chem, 2002).

Some results are limits rather than exact numbers.

As for CARBOPLATIN, the IC50 was 178 µM with A2780 [1]; 18 µM in the experiment on A2780 [2]; 52 µM in the experiment with CH1 [3]; more than 200 µM with PAM212 [4]; more than 200 µM in the experiment with PAM212 [5]; 185 µM in the experiment on CH1 [6].
For CISPLATIN, the half-maximal inhibitory concentration (IC50) amounted to 36 µM with A2780 [1]; 2 µM in the experiment with A2780 [2]; 6 µM in the experiment on CH1 [3]; 44 µM in the experiment with PAM212 [4]; 72 µM in the experiment on PAM212 [5]; 25 µM in the experiment on CH1 [6].
On to “Cis-[Pt(1,3-diaminebutane)2(O-Succinate)2]”, for which the IC50 in the experiment with A2780 [1], with A2780 [2], in the experiment on CH1 [3], with PAM212 [4], in the experiment on PAM212 [5] and in the experiment with CH1 [6] was more than 200 µM throughout.
As for “Cis-[Pt(1,3-diaminebutane)2(OH)2] 1,1-cyclobutanedicarboxylate”, the IC50 in the experiment on A2780 [1], in the experiment with A2780 [2], in the experiment on CH1 [3], with PAM212 [4], in the experiment with PAM212 [5] and with CH1 [6] was more than 200 µM throughout.
Turning to “Cis-[Pt(1,3-diaminebutane)2] 1,1-cyclobutanedicarboxylate”, the half-inhibitory concentration (IC50) with A2780 [1], in the experiment with A2780 [2], with CH1 [3], in the experiment on PAM212 [4], in the experiment with PAM212 [5] and with CH1 [6] was more than 200 µM in each case.
Regarding “Cis-[Pt(1,3-diaminebutane) 1,1-cyclobutanedicarboxylate]”, the IC50 in the experiment with A2780 [1] turned out to be 0.74 µM; with A2780 [2] it was 0.32 µM; in the experiment with CH1 [3], 3.3 µM; in the experiment on PAM212 [4], 100 µM; in the experiment with PAM212 [5] it was 42 µM; in the experiment on CH1 [6] it was 6 µM.
For “Cis-[Pt(1,3-diaminepropane)2(O-Glutarate)2]”, the IC50 in the experiment with A2780 [1], with A2780 [2], with CH1 [3], in the experiment with PAM212 [4], in the experiment on PAM212 [5] and with CH1 [6] was more than 200 µM throughout.
As to “Cis-[Pt(1,3-diaminepropane)2(O-Maleate)2]”, the IC50 with A2780 [1], in the experiment on A2780 [2], in the experiment on CH1 [3], with PAM212 [4], in the experiment with PAM212 [5] and in the experiment on CH1 [6] was more than 200 µM each time.
As for “Cis-[Pt(1,3-diaminepropane)2(O-Succinate)2]”, the IC50 in the experiment with A2780 [1], in the experiment on A2780 [2], in the experiment on CH1 [3], in the experiment on PAM212 [4], in the experiment on PAM212 [5] and with CH1 [6] was more than 200 µM each time.
For “Cis-[Pt(1,3-diaminepropane)2(OH)2] 1,1-cyclobutanedicarboxylate”, the concentration for half-maximal inhibition (IC50) in the experiment on A2780 [1], in the experiment on A2780 [2], with CH1 [3], in the experiment on PAM212 [4], in the experiment with PAM212 [5] and in the experiment on CH1 [6] was more than 200 µM in each case.
“Cis-[Pt(1,3-diaminepropane)2] 1,1-cyclobutanedicarboxylate”: the concentration for half-maximal inhibition (IC50) in the experiment with A2780 [1], in the experiment on A2780 [2], in the experiment on CH1 [3], in the experiment on PAM212 [4], in the experiment on PAM212 [5] and in the experiment on CH1 [6] was more than 200 µM each time.
Regarding “Cis-[Pt(1,3-diaminepropane) 1,1-cyclobutanedicarboxylate]”, the IC50 with A2780 [1] is 1 µM; with A2780 [2] it was 0.3 µM; with CH1 [3], 4.5 µM; with PAM212 [4], 85 µM; with PAM212 [5] it was 64 µM; in the experiment with CH1 [6], 8 µM.
